From PubChem BioAssay AID602126 (Broad Institute, 2011)
Activity calls are given as the source filed them.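 How the source made its calls: active means compounds cutting cell ATP light whose fitted AC50 is at most double the top dose tried; inconclusive means flat moderate signal loss, or an unreliable curve fit; inactive means the rest.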

tested on: ldlA[mSR-BI] CHO cells viability, CellTiter-Glo ATP luminescence, 24 h; assay: cytotoxicity in ldlA[mSR-BI] CHO cells, dose response, cytotoxicity control for SR-BI HDL uptake inhibitor project, cell-based, CellTiter-Glo luminescence, 24 h, dry powder, set 5 (AID 602126)
Procedure, shortened: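 Technique: CellTiter-Glo ATP luminescence; System: ldlA[mSR-BI] cells, cell viability measurement; Amount: 4,000 ldlA[mSR-BI] cells per well; Incubation: 24 h compound exposure at 37 °C, then 10 min with detection reagent.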

Row | Compound | AC50
1 | CCc1sc(N2C(=O)C3C4CCC(C4=C(C)C)C3C2=O)nc1-c1ccccc1 (stereo not given) | > 70 µM (inactive)
2 | COC(=O)N1CCc2cc(-c3csc(NC(=O)c4cc(OC)cc(OC)c4)n3)ccc21 | > 70 µM (inactive)
3 | O=C(Nc1ccccc1)c1ccccc1NS(=O)(=O)c1ccc(Cl)cc1 | 32.5 µM
4 | O=C(CN(C(=O)Cn1nnc(-c2ccc3c(c2)OC(F)(F)O3)n1)C1CCCCC1)NC1CCCC1 | > 70 µM (inactive)
5 | O=C(Nc1ccc(-c2nc3ccc(NC(=O)c4ccccc4)cc3[nH]2)cc1)c1ccccc1 | 2.63 µM
6 | C[C@H](CO)N1C[C@H](C)[C@@H](CN(C)S(=O)(=O)c2ccc(Cl)cc2)Oc2ccc(NC(=O)Cc3cn(C)c4ccccc34)cc2C1=O | > 70 µM (inactive)
7 | O=C(CN(C(=O)Cn1nnc(-c2ccc3c(c2)OCO3)n1)C1CCCCC1)NC1CCCC1 | > 70 µM (inactive)
8 | O=C(Nc1cccc(NC(=O)c2cc([N+](=O)[O-])ccc2Cl)n1)c1cc([N+](=O)[O-])ccc1Cl | 21.9 µM
9 | CCn1c(COc2c(C)cccc2C)nnc1SCC(=O)N1CCN(c2ccccc2)CC1 | 65.2 µM
10 | C[C@H]1CN([C@@H](C)CO)C(=O)c2cc(NC(=O)Cc3cn(C)c4ccccc34)ccc2O[C@@H]1CN(C)S(=O)(=O)c1ccc(Cl)cc1 | > 70 µM (inactive)
11 | C[C@@H]1CN([C@H](C)CO)C(=O)c2cc(NC(=O)Cc3cn(C)c4ccccc34)ccc2O[C@@H]1CN(C)S(=O)(=O)c1ccc(F)cc1 | 50.8 µM
12 | CC(C(=O)NC1CCCC1)N(C(=O)Cn1nnc(-c2ccc3c(c2)OCO3)n1)C1CCCCC1 (stereo not given) | 53 µM
13 | CCCCCCC1CCC/C1=N\NC(N)=S (stereo not given) | 2.13 µM
14 | CC(C(=O)NC1CCCC1)N(C(=O)Cn1nnc(-c2ccc(Cl)c(Cl)c2)n1)C1CCCCC1 (stereo not given) | 37 µM
15 | COc1cccc(-c2csc(N3CCN(C(=S)Nc4cccc(Cl)c4)CC3)n2)c1 | 51.7 µM
16 | COC(=O)c1cn(C(=O)c2cccc3ccccc23)c2ccccc12 | 38 µM
17 | CCC(=O)N1CCc2cc(-c3csc(NC(=O)C4CCCO4)n3)ccc21 (stereo not given) | 46.5 µM
18 | COCC(=O)N1CCc2cc(-c3csc(NC(=O)c4cc(OC)cc(OC)c4)n3)ccc21 | > 70 µM (inactive)
19 | C[C@H]1CN([C@@H](C)CO)C(=O)c2cccc(NC(=O)Nc3ccccc3)c2O[C@@H]1CN(C)Cc1ccccc1 | > 70 µM (inactive)
20 | N#Cc1sc2nc(C3CC3)cc(-c3ccc(Cl)cc3)c2c1N | 63.1 µM

Row | Compound | AC50
21 | C[C@H]1CN([C@@H](C)CO)C(=O)c2cccc(N(C)C)c2O[C@@H]1CN(C)Cc1ccc(Cl)c(Cl)c1 | > 70 µM (inactive)
22 | C=CCN1CCc2cc(-c3csc(NC(=O)c4ccco4)n3)ccc21 | 57.7 µM
23 | C[C@@H]1CN([C@H](C)CO)C(=O)c2cc(NC(=O)Cc3cn(C)c4ccccc34)ccc2O[C@H]1CN(C)S(=O)(=O)c1ccccc1 | 49.8 µM
24 | CCC(=O)Nc1ccc(-c2csc(NC(=O)c3cccc(OC)c3)n2)cc1 | > 70 µM (inactive)
25 | O=C(Nc1cc(Cl)ccc1Cl)c1cc(Cl)ccc1NS(=O)(=O)c1ccc(Cl)c([N+](=O)[O-])c1 | 17.3 µM
26 | CCC(=O)N1CCc2cc(-c3csc(N(C)C(=O)c4cc(OC)cc(OC)c4)n3)ccc21 | 15.1 µM
27 | Cc1ccccc1NC(=O)NCC1CCN(c2ccc(S(=O)(=O)N3CCOCC3)cc2)CC1 | 58.3 µM
28 | CCOC(=O)N1CCC(NC(=O)c2ccc3c(c2)N(Cc2ccc(F)cc2)CCS3)CC1 | 65.5 µM
29 | COc1cc(OC)cc(C(=O)Nc2nc(-c3ccc4c(c3)CCN4)cs2)c1 | 46.5 µM
30 | CCC(=O)N1CCc2cc(-c3csc(NC(=O)c4cc(OC)cc(OC)c4)n3)ccc21 | > 70 µM (inactive)
31 | CC(C)C(=O)N1CCc2cc(-c3csc(NC(=O)c4ccco4)n3)ccc21 | > 70 µM (inactive)
32 | O=C(Nc1cc(Cl)ccc1Cl)c1cc(Br)ccc1NS(=O)(=O)c1ccc(Cl)c([N+](=O)[O-])c1 | 21 µM
33 | CCC(=O)N1CCc2cc(-c3csc(NC(=O)c4cc(OC)c(OC)c(OC)c4)n3)ccc21 | > 70 µM (inactive)
34 | COc1ccc(OC)c(CCNC(=O)c2ccc3c(c2)N(Cc2ccc(F)cc2)CCS3)c1 | > 70 µM (inactive)
35 | COc1cc(OC)cc(C(=O)Nc2nc(-c3ccc4c(c3)CCN4C(C)=O)cs2)c1 | > 70 µM (inactive)
36 | C[C@H]1CN([C@@H](C)CO)C(=O)c2cc(NC(=O)Cc3cn(C)c4ccccc34)ccc2O[C@H]1CN(C)S(=O)(=O)c1ccc(Cl)cc1 | > 70 µM (inactive)
37 | O=C(Nc1nc(-c2ccc3c(c2)CCN3)cs1)c1ccco1 | > 70 µM (inactive)
38 | CCC(=O)N1CCc2cc(-c3csc(NC(=O)c4cccc(OC)c4)n3)ccc21 | > 70 µM (inactive)
39 | CCNC(=O)N1CCc2cc(-c3csc(NC(=O)c4cc(OC)cc(OC)c4)n3)ccc21 | 60 µM
40 | O=C(Nc1ccc(Cl)cc1C(=O)c1ccc(Cl)cc1)c1cc(Br)ccc1NS(=O)(=O)c1ccc(Cl)cc1 | 4.98 µM
